Measured values from ChEMBL document CHEMBL5705888, “Substrate specificity and inhibitors of LRRK2, a protein kinase mutated in Parkinson's disease” (Biochem J, 2009).

Columns and labels:
[1] = molecular target: T1, Dual specificity tyrosine-phosphorylation-regulated kinase 3 (Homo sapiens) (UniProt O43781); test: Inhibition of DYRK3 (unknown origin) at 1 uM incubated for 30 mins in presence of [gamma-33P]ATP by multidrop micro reagent based assay relative to control; values are per cent of control
T1 sequence (whole entry): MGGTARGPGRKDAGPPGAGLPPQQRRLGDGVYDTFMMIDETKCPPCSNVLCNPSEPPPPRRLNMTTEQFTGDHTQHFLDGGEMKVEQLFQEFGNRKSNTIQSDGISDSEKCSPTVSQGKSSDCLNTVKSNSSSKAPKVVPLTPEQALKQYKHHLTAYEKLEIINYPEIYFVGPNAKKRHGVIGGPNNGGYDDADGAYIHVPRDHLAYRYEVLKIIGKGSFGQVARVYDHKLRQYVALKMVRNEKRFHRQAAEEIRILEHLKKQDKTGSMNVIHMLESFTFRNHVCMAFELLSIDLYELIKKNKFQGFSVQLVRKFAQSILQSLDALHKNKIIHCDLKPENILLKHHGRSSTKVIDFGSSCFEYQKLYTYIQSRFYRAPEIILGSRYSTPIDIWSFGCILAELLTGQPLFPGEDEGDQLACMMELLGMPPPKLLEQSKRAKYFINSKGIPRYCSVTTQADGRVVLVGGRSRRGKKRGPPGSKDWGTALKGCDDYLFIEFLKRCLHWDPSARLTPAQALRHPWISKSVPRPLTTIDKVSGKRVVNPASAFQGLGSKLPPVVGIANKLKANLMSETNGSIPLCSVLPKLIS

[2] = molecular target: T2, Mitogen-activated protein kinase 15 (Homo sapiens) (UniProt Q8TD08); test: Inhibition of ERK8 (unknown origin) at 1 uM incubated for 30 mins in presence of [gamma-33P]ATP by multidrop micro reagent based assay relative to control; values are per cent of control
T2 sequence (whole entry): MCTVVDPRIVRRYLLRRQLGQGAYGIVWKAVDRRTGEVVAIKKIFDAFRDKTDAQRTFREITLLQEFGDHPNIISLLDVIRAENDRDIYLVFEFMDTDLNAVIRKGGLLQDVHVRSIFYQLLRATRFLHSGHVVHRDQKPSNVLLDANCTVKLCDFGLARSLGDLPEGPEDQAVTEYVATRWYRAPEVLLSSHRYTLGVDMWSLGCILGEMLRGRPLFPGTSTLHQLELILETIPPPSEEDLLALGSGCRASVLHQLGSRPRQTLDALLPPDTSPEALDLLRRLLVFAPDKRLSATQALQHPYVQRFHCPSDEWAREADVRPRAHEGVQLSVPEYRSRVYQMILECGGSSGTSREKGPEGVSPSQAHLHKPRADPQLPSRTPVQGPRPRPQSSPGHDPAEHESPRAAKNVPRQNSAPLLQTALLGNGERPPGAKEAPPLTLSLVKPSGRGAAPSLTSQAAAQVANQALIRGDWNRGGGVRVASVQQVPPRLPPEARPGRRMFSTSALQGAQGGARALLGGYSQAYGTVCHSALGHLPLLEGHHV

Homo sapiens = organism: Homo sapiens; test: Inhibition of VEGFR (unknown origin) at 1 uM incubated for 30 mins in presence of [gamma-33P]ATP by multidrop micro reagent based assay relative to control; values are per cent of control
[3] = molecular target: Insulin receptor-related protein (Homo sapiens) (UniProt P14616); test: Inhibition of IRR (unknown origin) at 1 uM incubated for 30 mins in presence of [gamma-33P]ATP by multidrop micro reagent based assay relative to control
Insulin receptor-related protein (Homo sapiens), sequence (P14616 27-742 limits assumed): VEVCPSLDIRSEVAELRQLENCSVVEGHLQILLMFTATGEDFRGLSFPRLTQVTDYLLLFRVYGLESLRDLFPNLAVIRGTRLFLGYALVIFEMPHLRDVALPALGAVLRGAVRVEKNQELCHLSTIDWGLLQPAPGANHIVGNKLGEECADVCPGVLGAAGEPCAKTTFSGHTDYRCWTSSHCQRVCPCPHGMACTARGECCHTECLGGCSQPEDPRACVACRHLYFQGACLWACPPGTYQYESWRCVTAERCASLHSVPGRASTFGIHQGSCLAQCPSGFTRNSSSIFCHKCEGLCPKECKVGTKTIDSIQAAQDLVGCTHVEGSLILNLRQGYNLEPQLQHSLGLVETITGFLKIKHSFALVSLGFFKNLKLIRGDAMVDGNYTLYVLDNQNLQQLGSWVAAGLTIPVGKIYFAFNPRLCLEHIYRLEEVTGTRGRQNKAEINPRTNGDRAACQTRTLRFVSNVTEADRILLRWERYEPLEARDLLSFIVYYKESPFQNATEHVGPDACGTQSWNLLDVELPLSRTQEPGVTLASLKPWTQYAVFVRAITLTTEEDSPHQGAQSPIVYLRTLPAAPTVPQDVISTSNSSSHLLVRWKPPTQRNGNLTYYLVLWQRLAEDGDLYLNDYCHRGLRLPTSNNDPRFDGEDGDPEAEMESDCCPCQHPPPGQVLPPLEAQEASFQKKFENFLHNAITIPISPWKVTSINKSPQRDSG
Insulin receptor-related protein (Homo sapiens), sequence (P14616 747-1297 limits assumed): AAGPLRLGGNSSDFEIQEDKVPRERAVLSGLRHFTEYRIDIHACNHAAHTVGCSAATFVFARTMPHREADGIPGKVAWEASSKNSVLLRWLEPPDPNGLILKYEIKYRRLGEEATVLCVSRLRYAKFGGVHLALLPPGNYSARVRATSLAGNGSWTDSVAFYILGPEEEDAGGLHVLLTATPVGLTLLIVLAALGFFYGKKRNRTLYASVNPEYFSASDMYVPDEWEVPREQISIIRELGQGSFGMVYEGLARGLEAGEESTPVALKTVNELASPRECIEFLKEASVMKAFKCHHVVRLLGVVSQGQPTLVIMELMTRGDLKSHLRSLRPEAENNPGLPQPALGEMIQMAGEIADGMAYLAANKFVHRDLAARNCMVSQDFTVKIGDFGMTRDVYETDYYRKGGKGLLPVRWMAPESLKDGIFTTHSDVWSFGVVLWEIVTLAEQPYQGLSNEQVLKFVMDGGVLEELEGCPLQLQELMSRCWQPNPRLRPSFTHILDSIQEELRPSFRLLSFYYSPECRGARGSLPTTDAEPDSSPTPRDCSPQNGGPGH

[4] = molecular target: Receptor tyrosine-protein kinase erbB-4 (Homo sapiens) (UniProt Q15303); test: Inhibition of HER4 (unknown origin) at 1 uM incubated for 30 mins in presence of [gamma-33P]ATP by multidrop micro reagent based assay relative to control; values are per cent of control
Receptor tyrosine-protein kinase erbB-4 (Homo sapiens), sequence (Q15303 whole entry): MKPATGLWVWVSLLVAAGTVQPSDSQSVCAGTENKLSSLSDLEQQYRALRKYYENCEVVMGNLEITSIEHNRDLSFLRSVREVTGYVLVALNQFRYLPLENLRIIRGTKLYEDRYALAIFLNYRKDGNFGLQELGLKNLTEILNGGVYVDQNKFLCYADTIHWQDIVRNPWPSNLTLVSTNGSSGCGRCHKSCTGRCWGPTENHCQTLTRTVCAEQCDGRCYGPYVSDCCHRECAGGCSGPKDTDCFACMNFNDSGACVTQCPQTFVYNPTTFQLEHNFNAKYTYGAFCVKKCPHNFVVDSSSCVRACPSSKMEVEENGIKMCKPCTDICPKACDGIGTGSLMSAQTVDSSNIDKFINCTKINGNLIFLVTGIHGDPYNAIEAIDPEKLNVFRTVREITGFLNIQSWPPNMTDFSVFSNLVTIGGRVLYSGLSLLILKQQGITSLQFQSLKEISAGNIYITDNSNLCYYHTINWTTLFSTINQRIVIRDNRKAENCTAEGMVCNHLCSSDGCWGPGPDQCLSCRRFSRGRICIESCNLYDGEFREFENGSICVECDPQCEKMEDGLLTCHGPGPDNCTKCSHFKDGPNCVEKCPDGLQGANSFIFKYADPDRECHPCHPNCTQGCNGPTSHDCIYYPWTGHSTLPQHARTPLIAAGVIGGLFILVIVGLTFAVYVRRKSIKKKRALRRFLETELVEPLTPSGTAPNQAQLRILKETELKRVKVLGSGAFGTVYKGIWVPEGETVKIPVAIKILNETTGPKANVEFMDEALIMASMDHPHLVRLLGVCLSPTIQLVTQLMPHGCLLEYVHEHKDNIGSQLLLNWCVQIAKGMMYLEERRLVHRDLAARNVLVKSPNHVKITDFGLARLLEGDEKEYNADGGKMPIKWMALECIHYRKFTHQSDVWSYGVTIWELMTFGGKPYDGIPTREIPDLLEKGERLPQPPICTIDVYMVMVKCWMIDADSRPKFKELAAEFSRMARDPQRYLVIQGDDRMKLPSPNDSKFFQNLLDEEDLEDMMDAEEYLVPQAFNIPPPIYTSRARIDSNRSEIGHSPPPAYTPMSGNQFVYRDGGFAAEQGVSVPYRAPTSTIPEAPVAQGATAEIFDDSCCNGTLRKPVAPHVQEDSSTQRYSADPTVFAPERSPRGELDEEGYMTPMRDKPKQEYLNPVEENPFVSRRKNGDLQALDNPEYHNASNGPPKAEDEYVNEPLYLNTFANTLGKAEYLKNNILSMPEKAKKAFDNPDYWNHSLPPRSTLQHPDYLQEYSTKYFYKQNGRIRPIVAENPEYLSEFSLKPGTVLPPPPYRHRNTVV

[5] = molecular target: T3, Dual specificity protein kinase TTK (Homo sapiens) (UniProt P33981); test: Inhibition of TTK (unknown origin) at 10 uM incubated for 30 mins in presence of [gamma-33P]ATP by multidrop micro reagent based assay relative to control
T3 sequence (whole entry): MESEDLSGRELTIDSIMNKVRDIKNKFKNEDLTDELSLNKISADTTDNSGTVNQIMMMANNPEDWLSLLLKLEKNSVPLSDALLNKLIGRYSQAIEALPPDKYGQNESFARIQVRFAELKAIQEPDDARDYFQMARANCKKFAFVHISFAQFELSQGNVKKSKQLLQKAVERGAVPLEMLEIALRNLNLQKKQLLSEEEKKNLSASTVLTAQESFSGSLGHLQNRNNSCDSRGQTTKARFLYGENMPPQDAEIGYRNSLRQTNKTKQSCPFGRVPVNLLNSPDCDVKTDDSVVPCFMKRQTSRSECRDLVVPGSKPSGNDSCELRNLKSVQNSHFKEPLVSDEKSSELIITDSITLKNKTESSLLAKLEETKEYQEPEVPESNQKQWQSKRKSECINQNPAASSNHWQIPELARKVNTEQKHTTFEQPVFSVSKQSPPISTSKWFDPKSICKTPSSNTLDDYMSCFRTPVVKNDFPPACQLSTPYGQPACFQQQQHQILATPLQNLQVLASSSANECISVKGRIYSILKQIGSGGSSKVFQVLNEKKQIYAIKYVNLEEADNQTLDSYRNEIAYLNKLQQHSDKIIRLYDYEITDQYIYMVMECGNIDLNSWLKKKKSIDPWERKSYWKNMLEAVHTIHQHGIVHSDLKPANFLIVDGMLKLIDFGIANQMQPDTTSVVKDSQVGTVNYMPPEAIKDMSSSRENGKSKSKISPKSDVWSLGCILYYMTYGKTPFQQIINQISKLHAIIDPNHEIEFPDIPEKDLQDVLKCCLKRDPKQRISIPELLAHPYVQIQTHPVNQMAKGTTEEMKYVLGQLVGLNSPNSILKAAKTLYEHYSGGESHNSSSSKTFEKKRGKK
Procedure, shortened: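 Single-concentration screen across a panel of 85 protein kinases. Activity is expressed as a percentage of control incubations run without inhibitor.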

[6] = molecular target: Mitogen-activated protein kinase 8 (Homo sapiens) (UniProt P45983); test: Inhibition of JNK1 (unknown origin) at 10 uM incubated for 30 mins in presence of [gamma-33P]ATP by multidrop micro reagent based assay relative to control; values are per cent of control
Mitogen-activated protein kinase 8 (Homo sapiens), sequence (P45983 whole entry): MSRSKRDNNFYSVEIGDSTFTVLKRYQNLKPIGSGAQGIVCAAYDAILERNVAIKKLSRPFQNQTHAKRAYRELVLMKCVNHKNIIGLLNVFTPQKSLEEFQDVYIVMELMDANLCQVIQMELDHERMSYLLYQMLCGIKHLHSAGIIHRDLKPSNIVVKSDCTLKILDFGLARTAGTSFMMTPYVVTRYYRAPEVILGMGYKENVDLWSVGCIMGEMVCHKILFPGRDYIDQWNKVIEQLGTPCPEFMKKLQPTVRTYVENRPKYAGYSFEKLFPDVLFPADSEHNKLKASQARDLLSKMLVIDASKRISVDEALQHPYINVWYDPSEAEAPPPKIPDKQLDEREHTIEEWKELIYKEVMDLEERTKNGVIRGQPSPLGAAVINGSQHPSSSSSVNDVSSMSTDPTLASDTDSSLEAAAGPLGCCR

[7] = molecular target: Mitogen-activated protein kinase kinase kinase 9 (Homo sapiens) (UniProt P80192); test: Inhibition of MLK1 (unknown origin) at 10 uM incubated for 30 mins in presence of [gamma-33P]ATP by multidrop micro reagent based assay relative to control; values are per cent of control
Mitogen-activated protein kinase kinase kinase 9 (Homo sapiens), sequence (P80192 whole entry, looked up): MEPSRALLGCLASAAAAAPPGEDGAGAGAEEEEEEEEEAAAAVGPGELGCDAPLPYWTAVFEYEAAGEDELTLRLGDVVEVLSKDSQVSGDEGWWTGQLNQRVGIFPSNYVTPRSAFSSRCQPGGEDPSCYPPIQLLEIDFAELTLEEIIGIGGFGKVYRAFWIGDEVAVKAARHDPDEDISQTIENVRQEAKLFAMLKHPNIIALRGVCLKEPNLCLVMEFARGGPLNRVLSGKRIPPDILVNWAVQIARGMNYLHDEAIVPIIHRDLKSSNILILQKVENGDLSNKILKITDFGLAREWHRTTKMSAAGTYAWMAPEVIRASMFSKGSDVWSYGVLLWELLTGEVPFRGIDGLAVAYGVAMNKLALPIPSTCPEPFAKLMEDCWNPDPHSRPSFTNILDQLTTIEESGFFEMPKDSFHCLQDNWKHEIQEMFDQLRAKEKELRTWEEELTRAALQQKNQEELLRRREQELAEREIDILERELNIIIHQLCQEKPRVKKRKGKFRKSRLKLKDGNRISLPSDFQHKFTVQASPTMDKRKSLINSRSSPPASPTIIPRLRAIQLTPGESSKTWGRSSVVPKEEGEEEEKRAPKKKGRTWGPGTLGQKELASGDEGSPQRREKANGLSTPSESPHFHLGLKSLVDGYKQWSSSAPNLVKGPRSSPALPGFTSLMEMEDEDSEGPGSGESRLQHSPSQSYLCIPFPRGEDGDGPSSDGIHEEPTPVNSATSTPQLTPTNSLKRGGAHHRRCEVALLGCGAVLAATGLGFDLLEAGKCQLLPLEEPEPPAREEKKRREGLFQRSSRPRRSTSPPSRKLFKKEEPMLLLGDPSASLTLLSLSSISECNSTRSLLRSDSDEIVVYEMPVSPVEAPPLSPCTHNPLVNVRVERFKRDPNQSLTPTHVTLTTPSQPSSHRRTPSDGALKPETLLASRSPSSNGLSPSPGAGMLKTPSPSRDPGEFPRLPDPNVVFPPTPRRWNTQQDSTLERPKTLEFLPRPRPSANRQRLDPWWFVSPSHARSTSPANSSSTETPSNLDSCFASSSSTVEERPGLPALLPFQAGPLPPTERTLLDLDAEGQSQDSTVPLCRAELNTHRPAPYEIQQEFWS

| Compound | residual activity [1] | residual activity [2] | residual activity (Homo sapiens) | inhibition [3] | residual activity [4] | inhibition [5] | residual activity [6] | residual activity [7] |
| --- | --- | --- | --- | --- | --- | --- | --- | --- |
| CC1=C(C(=O)Nc2cc3cn[nH]c3cc2F)C(c2ccc(C(F)(F)F)cc2)CC(=O)N1 (stereo unspecified) | 94% | 95% | 117% | 106% | 50% | – | – | – |
| Cc1cncc2cccc(S(=O)(=O)N3CCCNC[C@@H]3C)c12 | – | – | 82% | – | 107% | – | – | – |
| CCn1c(-c2nonc2N)nc2cnc(Oc3cccc(NC(=O)c4ccc(OCCN5CCOCC5)cc4)c3)cc21 [GSK-269962A] | 77% | 27% | – | 61% | – | – | – | – |
| C[C@@H](N)[C@H]1CC[C@H](C(=O)Nc2ccncc2)CC1 | – | – | – | – | – | 73% | 106% | 90% |
| O=S(=O)(c1cccc2cnccc12)N1CCCNCC1 [FASUDIL] | – | – | – | – | – | 73% | 115% | 56% |
